Legend:
[1] = molecular target: Sodium-dependent dopamine transporter (Rattus norvegicus, UniProt P23977); test: Binding affinity for dopamine transporter
Procedure, shortened: (§1)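 [125I]RTI-55 competition binding. Drugs and blockers in 55.2 mM sodium phosphate buffer pH 7.4 with 1 mg/mL BSA. Radioligand in the same buffer with chymostatin, leupeptin, EDTA and EGTA. Triplicate incubation for 18–24 h at 4 °C to equilibrium. Filtered over GF/B filters presoaked in 2% polyethylenimine, washed with ice-cold Tris-HCl/NaCl pH 7.4. Ki derived.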

[2] = molecular target: Monoamine transporters; serotonin & dopamine (Rattus norvegicus) (UniProt P31652+P23977); test: Selectivity ratio for serotonin transporter to dopamine transporter; assay type: protein assay
Chain of Monoamine transporters; serotonin & dopamine (Rattus norvegicus) (P23977 whole entry, looked up): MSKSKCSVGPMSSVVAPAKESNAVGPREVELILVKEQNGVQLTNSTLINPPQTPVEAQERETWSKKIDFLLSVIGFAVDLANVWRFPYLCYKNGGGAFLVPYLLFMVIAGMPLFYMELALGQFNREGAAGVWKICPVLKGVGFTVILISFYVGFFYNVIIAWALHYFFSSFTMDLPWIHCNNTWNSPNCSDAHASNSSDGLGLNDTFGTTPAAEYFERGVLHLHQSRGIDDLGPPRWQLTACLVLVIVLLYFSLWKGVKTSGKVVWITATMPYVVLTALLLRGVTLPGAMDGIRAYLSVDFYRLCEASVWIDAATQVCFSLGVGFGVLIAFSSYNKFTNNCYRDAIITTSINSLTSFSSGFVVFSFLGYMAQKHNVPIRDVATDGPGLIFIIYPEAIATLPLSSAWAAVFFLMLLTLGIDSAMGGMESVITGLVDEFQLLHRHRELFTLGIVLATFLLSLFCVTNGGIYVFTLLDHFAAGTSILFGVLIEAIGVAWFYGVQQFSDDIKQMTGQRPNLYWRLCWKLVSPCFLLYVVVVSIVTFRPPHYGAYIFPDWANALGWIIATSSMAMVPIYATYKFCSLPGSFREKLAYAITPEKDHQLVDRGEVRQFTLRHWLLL
Chain of Monoamine transporters; serotonin & dopamine (Rattus norvegicus) (P31652 whole entry, looked up): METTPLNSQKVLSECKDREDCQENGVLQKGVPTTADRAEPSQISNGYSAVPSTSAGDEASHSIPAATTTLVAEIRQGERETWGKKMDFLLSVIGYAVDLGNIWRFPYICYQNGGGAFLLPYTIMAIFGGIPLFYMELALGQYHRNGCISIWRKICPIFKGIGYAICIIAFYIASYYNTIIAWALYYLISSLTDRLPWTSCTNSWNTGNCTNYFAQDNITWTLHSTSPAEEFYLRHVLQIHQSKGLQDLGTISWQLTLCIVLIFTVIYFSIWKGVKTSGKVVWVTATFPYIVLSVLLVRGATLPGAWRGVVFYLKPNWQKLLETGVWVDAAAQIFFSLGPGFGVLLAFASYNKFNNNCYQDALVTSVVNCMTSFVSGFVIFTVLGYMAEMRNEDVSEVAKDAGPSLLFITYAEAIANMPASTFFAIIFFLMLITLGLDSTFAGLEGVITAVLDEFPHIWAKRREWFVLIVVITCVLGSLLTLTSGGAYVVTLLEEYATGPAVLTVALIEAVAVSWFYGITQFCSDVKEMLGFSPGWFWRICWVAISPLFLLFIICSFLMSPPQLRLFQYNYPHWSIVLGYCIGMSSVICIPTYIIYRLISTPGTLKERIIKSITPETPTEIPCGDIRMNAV

[3] = molecular target: Sodium-dependent serotonin transporter (Rattus norvegicus, UniProt P31652); test: Binding affinity for serotonin transporter; procedure, shortened: as §1
Chain of Sodium-dependent serotonin transporter (P31652 whole entry): as the sequence (P31652 whole entry, looked up) above

Rattus norvegicus = test: Dopamine (DA) reuptake inhibition properties of in vivo extracellular dopamine (ECDA) levels in rat nucleus accumbens microdialysis assay, at […]; assay type: functional
Procedure, shortened: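 Male Sprague–Dawley rats (300–450 g), conscious and freely moving, with jugular catheters and nucleus accumbens probes (2 mm exchange surface). Single iv doses (as salt) of drug or saline vehicle given after three baseline samples. Dialysate taken every 20 min for 2 h, DA by microbore HPLC-EC. Values are pg/5 µL, mean ± SEM, n = 4–5 rats/group. Repeated-measures ANOVA.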

Chain of Sodium-dependent dopamine transporter (P23977 whole entry): as the sequence (P23977 whole entry, looked up) above

Row | Compound | Ki [1] | Ratio [2] | Ki [3] | DA level (Rattus norvegicus)
1 | O[C@@H](Cc1ccccc1)CN1CCN(CCOC(c2ccccc2)c2ccccc2)CC1 | 2.3 nM | 939 | 2160 nM | 
2 | Fc1ccc(C(OCCN2CCN(CCc3ccccc3)CC2)c2ccc(F)cc2)cc1 | 8 nM | 5 | 36 nM | 
3 | O[C@H](Cc1ccccc1)CN1CCN(CCOC(c2ccccc2)c2ccccc2)CC1 | 25 nM | 72 | 1800 nM | 
4 | O[C@@H](Cc1ccccc1)CN1CCN(CCOC(c2ccc(F)cc2)c2ccc(F)cc2)CC1 | 0.75 nM | 307 | 230 nM | 1.73 pg 5ul-1
5 | O[C@H](CN1CCN(CCOC(c2ccc(F)cc2)c2ccc(F)cc2)CC1)c1ccccc1 | 11 nM | 7 | 77 nM | 
6 | O[C@H](Cc1ccccc1)CN1CCN(CCOC(c2ccc(F)cc2)c2ccc(F)cc2)CC1 | 12 nM | 13 | 160 nM | 1.73 pg 5ul-1
7 | O[C@@H](CN1CCN(CCOC(c2ccc(F)cc2)c2ccc(F)cc2)CC1)c1ccccc1 | 26 nM | 0.5 | 13 nM | 
8 | O[C@@H](CN1CCN(CCOC(c2ccccc2)c2ccccc2)CC1)c1ccccc1 | 170 nM | 2 | 330 nM | 
9 | OCC(c1ccccc1)N1CCN(CCOC(c2ccc(F)cc2)c2ccc(F)cc2)CC1 (racemic) | 48 nM | 52 | 2500 nM | 
10 | O[C@H](CN1CCN(CCOC(c2ccccc2)c2ccccc2)CC1)c1ccccc1 | 30 nM | 47 | 1400 nM | 
11 | OC(Cc1ccccc1)CN1CCN(CCOC(c2ccc(F)cc2)c2ccc(F)cc2)CC1 (racemic) | 2.3 nM | 52 | 120 nM | 
12 | OCC(c1ccccc1)N1CCN(CCOC(c2ccccc2)c2ccccc2)CC1 (racemic) | 120 nM | 32 | 3800 nM | 

From ChEMBL document CHEMBL1135891, “Development of long-acting dopamine transporter ligands as potential cocaine-abuse therapeutic agents: chiral hydroxyl-containing derivatives of 1-[2-[bis(4-fluorophenyl)methoxy]ethyl]-4-(3-phenylpropyl)piperazine and 1-[2-(diphenylmethoxy)ethyl]-4-(3-phenylpropyl)piperazine” (J Med Chem, 2002)
